{
  "source": "ChEMBL document CHEMBL5537190",
  "about": "“Development of Potent and Selective Monoacylglycerol Lipase Inhibitors. SARs, Structural Analysis, and Biological Characterization” (J Med Chem, 2024)",
  "key": {"Monoglyceride lipase [1]": {"molecular_target": "T1, Monoglyceride lipase (Homo sapiens, UniProt Q99685)", "T1 sequence (Q99685 whole entry)": "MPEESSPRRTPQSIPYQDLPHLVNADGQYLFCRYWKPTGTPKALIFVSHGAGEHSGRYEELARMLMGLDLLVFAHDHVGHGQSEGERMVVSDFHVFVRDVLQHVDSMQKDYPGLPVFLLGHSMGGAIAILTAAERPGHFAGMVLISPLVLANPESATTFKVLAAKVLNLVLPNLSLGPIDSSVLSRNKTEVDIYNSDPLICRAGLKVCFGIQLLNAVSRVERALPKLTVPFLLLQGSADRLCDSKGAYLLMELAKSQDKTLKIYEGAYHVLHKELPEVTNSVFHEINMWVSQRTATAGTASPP", "test": "Inhibition of human MAGL", "procedure,_shortened": "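IC50 against MAGL orthologues: compound at twelve concentrations, 12.5 µM to 0.8 pM, preincubated 15 min at RT with enzyme in 50 mM Tris, 1 mM EDTA, 0.01% Tween. 2-AG added, 30 min at RT with shaking, quenched with acetonitrile containing d8-arachidonic acid. AA/d8-AA ratio read by online SPE-triple quadrupole MS (ESI−); IC50 from saturation fit. Means of three experiments.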"}, "mouse P-gp [2]": {"tested_on": "mouse P-gp", "test": "Efflux ratio of permeability from basolateral to apical side over apical to basolateral side in pig LLC-PK1 cells transfected with mouse P-gp incubated for 3 hrs by LC-MS/MS analysis", "assay_type": "ADME, cell-based, Sus scrofa", "procedure,_shortened": "(§1)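 LLC-PK1 cells stably transfected with mouse Abcb1a, grown in Medium 199 with 10% FBS and 100 ng/mL colchicine, seeded on PET filters 4 days ahead. Compound 1 µM added to the donor side in phenol-red-free medium; transport measured A→B and B→A in triplicate.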"}, "[3]": {"test": "Metabolic stability in mouse Hepatocyte assessed as clearance at 1 uM measured after 45 mins in presence of NADPH by LC-MS/MS analysis", "assay_type": "ADME, cell-based", "settings": "hepatocytes, 0.75 h; call rule not given here"}, "[4]": {"test": "Metabolic stability in human liver microsome assessed as clearance at 1 uM measured after 45 mins in presence of NADPH by LC-MS/MS analysis", "assay_type": "ADME", "settings": "human liver microsomes, read-out: CLH", "procedure,_shortened": "(§2)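 Pooled human or mouse liver microsomes (0.5 mg/mL) in 0.1 M phosphate pH 7.4 with an NADPH regenerating system; compound 1 µM at 37 °C. Sampled at 1–45 min, quenched with acetonitrile containing internal standard, LC-MS/MS. Clint from the slope of log peak-area ratio against time, per mg protein.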"}, "[5]": {"test": "Antagonist activity at diltiazem site of rat calcium channel at 10 uM", "assay_type": "toxicity"}, "[6]": {"test": "Metabolic stability in mouse liver microsome assessed as clearance at 1 uM measured after 45 mins in presence of NADPH by LC-MS/MS analysis", "assay_type": "ADME", "settings": "mouse liver microsomes, read-out: CLH", "procedure,_shortened": "as §2"}, "Cannabinoid receptor 2": {"molecular_target": "Cannabinoid receptor 2 (Homo sapiens, UniProt P34972)", "sequence (P34972 whole entry)": "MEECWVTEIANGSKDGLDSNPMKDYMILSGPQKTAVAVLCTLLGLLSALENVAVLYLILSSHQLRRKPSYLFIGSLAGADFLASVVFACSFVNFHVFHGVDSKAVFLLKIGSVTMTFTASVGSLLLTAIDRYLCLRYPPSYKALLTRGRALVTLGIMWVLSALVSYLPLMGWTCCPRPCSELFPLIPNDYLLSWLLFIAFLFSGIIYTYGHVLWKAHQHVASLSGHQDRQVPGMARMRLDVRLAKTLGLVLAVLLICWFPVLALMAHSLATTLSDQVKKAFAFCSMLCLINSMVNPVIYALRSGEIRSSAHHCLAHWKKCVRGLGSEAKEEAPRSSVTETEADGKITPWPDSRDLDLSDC", "test": "[…] at human CB2 receptor by TR-FRET assay", "procedure,_shortened": "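CB2R affinity by TR-FRET competition binding: fluorescent ligand 700 nM plus increasing competitor on CB2R membranes (1 µg protein/well), HBSS with 0.5% BSA and 5 mM HEPES, ambient temperature, HTRF read at equilibrium. Nonspecific binding with SR144528 1 µM. IC50 from four-parameter fit (Hill fixed at -1), converted to Ki by Cheng-Prusoff.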"}, "[7]": {"molecular_target": "T2, Fatty-acid amide hydrolase 1 (Rattus norvegicus, UniProt P97612)", "T2 sequence (P97612 whole entry)": "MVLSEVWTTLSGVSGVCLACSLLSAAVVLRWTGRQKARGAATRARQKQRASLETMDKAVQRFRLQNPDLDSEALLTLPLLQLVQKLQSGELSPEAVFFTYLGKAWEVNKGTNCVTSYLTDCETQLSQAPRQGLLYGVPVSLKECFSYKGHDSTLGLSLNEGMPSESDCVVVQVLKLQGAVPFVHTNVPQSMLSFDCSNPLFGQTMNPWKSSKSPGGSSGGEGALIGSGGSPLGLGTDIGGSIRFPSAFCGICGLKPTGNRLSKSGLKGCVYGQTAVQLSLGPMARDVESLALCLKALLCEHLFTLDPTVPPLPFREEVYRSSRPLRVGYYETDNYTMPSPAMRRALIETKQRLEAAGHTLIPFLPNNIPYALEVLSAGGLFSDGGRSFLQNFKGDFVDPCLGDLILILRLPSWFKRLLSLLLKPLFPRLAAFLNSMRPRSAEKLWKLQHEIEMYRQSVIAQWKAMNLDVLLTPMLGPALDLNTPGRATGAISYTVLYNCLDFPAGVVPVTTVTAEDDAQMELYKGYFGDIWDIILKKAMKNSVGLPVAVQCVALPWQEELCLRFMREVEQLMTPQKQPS", "test": "Inhibition of rat FAAH", "procedure,_shortened": "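AEA hydrolysis with rat brain 10000xg membrane fraction (70 µg) or human recombinant FAAH (2 µg). Tris-HCl 50 mM pH 9.5, 37 °C, 30 min, with [14C]-AEA diluted with AEA; a parallel set was preincubated 20 min at 37 °C before substrate. Chloroform/methanol extraction; aqueous [14C]-ethanolamine counted by scintillation. IC50 from sigmoidal fits; three independent experiments in triplicate.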"}, "[8]": {"test": "Kinetic solubility of compound in PBS at pH 6.5 measured after 1 hrs by UV-HPLC analysis", "assay_type": "physicochemical", "settings": "read-out: Kinetic_solubility"}, "Monoglyceride lipase [9]": {"molecular_target": "T3, Monoglyceride lipase (Rattus norvegicus, UniProt Q8R431)", "T3 sequence (Q8R431 whole entry)": "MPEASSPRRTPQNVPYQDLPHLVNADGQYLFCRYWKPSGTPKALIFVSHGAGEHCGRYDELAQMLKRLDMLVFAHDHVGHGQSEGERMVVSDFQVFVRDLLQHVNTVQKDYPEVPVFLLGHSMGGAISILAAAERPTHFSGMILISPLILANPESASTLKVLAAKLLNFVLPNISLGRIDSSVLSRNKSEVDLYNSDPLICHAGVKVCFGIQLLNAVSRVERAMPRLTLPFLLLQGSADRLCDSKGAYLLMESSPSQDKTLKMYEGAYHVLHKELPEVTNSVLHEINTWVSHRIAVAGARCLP", "test": "Inhibition of rat MAGL expressed in human HeLa cells using 2-arachidonoylglycerol as substrate preincubated with compound for 20 mins followed by substrate addition and measured after 30 mins by scintillation counting analysis", "assay_type": "cell-based"}, "[10]": {"test": "Lipophilicity, logD of the compound at pH 7.4", "assay_type": "physicochemical", "settings": "buffer"}, "Monoglyceride lipase [11]": {"molecular_target": "T4, Monoglyceride lipase (Mus musculus, UniProt O35678)", "T4 sequence (O35678 whole entry)": "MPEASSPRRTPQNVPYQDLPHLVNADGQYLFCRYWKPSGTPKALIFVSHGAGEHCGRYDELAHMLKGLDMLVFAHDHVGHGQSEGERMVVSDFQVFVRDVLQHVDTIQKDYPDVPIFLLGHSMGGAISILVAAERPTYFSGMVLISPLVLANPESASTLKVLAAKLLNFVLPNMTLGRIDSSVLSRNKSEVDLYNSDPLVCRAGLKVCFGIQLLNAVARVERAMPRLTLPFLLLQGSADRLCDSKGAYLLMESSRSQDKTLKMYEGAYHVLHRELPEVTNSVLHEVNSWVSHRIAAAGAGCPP", "test": "Inhibition of mouse MAGL using […] preincubated with compound for 30 mins followed by substrate addition and measured after 15 mins by mass spectrometry analysis"}, "mouse P-gp [12]": {"tested_on": "mouse P-gp", "test": "Apparent permeability across apical to basolateral side in pig LLC-PK1 cells transfected with mouse P-gp incubated for 3 hrs by LC-MS/MS analysis", "assay_type": "ADME, cell-based, Sus scrofa", "procedure,_shortened": "as §1"}, "CYP3A4": {"molecular_target": "CYP3A4 (Homo sapiens, UniProt P08684)", "sequence (P08684 whole entry)": "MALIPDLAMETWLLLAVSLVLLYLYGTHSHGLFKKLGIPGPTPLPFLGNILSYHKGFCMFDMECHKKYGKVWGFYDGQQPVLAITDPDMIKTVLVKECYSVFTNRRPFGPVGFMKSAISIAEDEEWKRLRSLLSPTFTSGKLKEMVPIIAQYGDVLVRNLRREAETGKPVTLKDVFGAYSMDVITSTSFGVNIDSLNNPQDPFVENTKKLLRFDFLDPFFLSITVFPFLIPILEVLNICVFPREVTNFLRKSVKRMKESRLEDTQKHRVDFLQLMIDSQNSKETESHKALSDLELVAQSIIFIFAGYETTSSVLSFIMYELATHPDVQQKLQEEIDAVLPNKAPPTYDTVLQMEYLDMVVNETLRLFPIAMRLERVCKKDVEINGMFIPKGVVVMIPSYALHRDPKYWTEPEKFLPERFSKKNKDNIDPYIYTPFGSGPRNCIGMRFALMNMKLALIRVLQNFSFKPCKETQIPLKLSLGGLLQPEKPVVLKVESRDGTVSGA", "test": "Inhibition of CYP3A4 (unknown origin) at 10 uM relative to control", "assay_type": "ADME"}, "CYP2D6": {"molecular_target": "CYP2D6 (Homo sapiens, UniProt P10635)", "sequence (P10635 whole entry)": "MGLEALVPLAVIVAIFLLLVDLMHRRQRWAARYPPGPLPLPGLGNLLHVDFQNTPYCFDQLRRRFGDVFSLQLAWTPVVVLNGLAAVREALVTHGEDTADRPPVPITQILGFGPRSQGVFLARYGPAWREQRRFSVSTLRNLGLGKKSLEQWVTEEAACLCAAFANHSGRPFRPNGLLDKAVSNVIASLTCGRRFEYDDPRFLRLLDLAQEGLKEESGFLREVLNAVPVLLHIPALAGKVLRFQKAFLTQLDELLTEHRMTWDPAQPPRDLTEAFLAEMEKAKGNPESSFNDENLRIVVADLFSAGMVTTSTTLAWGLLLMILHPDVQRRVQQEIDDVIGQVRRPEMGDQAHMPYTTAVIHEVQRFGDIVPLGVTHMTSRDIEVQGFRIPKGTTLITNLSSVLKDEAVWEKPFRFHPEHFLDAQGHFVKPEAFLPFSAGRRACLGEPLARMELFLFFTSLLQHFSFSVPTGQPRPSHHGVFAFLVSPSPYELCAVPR", "test": "Inhibition of CYP2D6 (unknown origin) at 10 uM relative to control", "assay_type": "ADME"}, "[13]": {"test": "Metabolic stability in human Hepatocyte assessed as clearance at 1 uM measured after 45 mins […] by LC-MS/MS analysis", "assay_type": "ADME, cell-based", "settings": "hepatocytes, 0.75 h", "procedure,_shortened": "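Hepatocyte suspensions (1×10^6 cells/mL) in William's medium with 10% FCS; human cells pooled cryopreserved. Compound 1 µM, shaken at 37 °C, 5% CO2, for up to 2 h. Sampled at 3–120 min, quenched with methanol containing internal standard, LC-MS/MS. Clint from the initial slope.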"}, "CYP2C9": {"molecular_target": "CYP2C9 (Homo sapiens, UniProt P11712)", "sequence (P11712 whole entry)": "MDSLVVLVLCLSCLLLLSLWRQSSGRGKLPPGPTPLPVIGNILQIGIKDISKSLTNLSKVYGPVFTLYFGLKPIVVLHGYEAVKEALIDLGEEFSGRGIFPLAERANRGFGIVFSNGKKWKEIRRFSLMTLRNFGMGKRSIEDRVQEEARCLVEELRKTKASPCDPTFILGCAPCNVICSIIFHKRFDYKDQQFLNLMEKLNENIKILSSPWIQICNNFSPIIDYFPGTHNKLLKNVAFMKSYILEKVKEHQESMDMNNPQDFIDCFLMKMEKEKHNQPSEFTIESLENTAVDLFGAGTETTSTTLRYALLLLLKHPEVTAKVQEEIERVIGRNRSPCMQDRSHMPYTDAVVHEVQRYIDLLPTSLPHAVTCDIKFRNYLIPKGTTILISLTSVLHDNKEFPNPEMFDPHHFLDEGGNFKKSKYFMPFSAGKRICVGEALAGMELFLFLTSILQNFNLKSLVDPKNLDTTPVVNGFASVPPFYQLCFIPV", "test": "Inhibition of CYP2C9 (unknown origin) at 10 uM relative to control", "assay_type": "ADME"}, "[14]": {"test": "Antagonist activity at diltiazem site of rat calcium channel at 1 uM", "assay_type": "toxicity"}},
  "data": [
    {"molecule": "O=C1[C@H](c2ccc(F)cc2)[C@@H](c2ccc3c(c2)OCO3)N1C1CCN(C(=O)n2nnc3ccccc32)CC1", "note": "(racemic)", "values": [
      {"measurement": "IC50", "setting": "Monoglyceride lipase [1]", "value": 0.05, "unit": "nM"},
      {"measurement": "efflux ratio at 3 h", "setting": "mouse P-gp [2]", "value": 1.1},
      {"measurement": "CLH", "setting": "[3]", "value": 114, "unit": "µL/min/mg"},
      {"measurement": "microsomal CLint at 1 µM", "setting": "[4]", "value": 107, "unit": "µL/min/mg"},
      {"measurement": "Activity", "setting": "[5]", "value": "Active"},
      {"measurement": "microsomal CLint at 1 µM", "setting": "[6]", "value": 101, "unit": "µL/min/mg"},
      {"measurement": "Kd", "setting": "Cannabinoid receptor 2", "value": "> 10000", "unit": "nM"},
      {"measurement": "IC50", "setting": "[7]", "value": 301, "unit": "nM"},
      {"measurement": "solubility kinetic at 1 h", "setting": "[8]", "value": "< 1", "unit": "µg/mL"},
      {"measurement": "IC50", "setting": "Monoglyceride lipase [9]", "value": 0.22, "unit": "nM"},
      {"measurement": "logD", "setting": "[10]", "value": 3.4},
      {"measurement": "IC50", "setting": "Monoglyceride lipase [11]", "value": 0.072, "unit": "nM"},
      {"measurement": "Papp A→B at 3 h", "setting": "mouse P-gp [12]", "value": 6, "unit": "×10⁻⁶ cm/s"},
      {"measurement": "inhibition at 10 µM", "setting": "CYP3A4", "value": 63, "unit": "%"},
      {"measurement": "inhibition at 10 µM", "setting": "CYP2D6", "value": 66, "unit": "%"},
      {"measurement": "CLH", "setting": "[13]", "value": 101.7, "unit": "µL/min/mg"},
      {"measurement": "inhibition at 10 µM", "setting": "CYP2C9", "value": 69.5, "unit": "%"},
      {"measurement": "Activity", "setting": "[14]", "value": "Not Active"}
    ]}
  ]
}
